Series [1] is described as follows: Plasma clearance in iv dosed cynomolgus monkey. Type of series: ADME, organism-based, Macaca fascicularis.
The target in series [2] is T1, Cytochrome P450 11B2, mitochondrial (Homo sapiens, UniProt P19099).
T1 sequence (P19099 whole entry): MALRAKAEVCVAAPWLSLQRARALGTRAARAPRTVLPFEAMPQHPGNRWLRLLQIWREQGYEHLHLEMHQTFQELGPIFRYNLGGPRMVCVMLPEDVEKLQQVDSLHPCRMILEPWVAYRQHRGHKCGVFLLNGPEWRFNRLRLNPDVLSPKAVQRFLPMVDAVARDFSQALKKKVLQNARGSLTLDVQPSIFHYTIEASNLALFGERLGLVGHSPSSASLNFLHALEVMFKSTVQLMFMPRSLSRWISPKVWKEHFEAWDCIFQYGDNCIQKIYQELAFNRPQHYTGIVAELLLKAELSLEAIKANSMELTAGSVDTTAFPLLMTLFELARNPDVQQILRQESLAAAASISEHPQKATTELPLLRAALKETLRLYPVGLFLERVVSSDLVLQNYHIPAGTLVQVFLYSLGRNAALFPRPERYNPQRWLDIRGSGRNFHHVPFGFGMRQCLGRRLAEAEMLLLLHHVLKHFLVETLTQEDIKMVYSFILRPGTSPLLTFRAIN
The series can be described thus: Inhibition of CYP11B2 in H295R cell assessed as reduction in 18-hyroxycorticosterone by LC/MS-MS method.

A short description of series [3]: Intrinsic clearance in rat hepatocytes. The series is classed as ADME, cell-based, Hepatocyte. The note with it: read-out: CLH.
In a further series the test system is Cynomolgus monkey. The series can be described thus: In vivo inhibition of CYP11B1 in cynomolgus monkey assessed as reduction in ACTH-induced cortisol at 10 mg/kg, po preincubated for 1 hr followed by ACTH challenge and measured after 60 mins by LC/MS-MS analysis. Type of series: ADME, organism-based, Macaca fascicularis. Summed up:
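Cynomolgus monkeys preselected as Synacthen responders (at least 2-fold rise in aldosterone, cortisol and corticosterone). Two animals per group. Oral vehicle or compound at 0.01–10 mg/kg in hydroxyethylcellulose/polysorbate 80/paraben suspension (2 mL/kg) at T=0, then 14.5 µg/kg Synacthen i.m. at 1 hr. EDTA blood drawn from -5 min to 24 h. Plasma steroids measured by LC/MS-MS; data shown 60 min after challenge.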

Series [4] is described as follows: Protein binding in cynomolgus monkey plasma assessed as unbound fraction at 1 uM by micro-equilibrium dialysis based LC-MS/MS analysis. The series is classed as ADME, cell-free, Macaca fascicularis. Summed up:
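Equilibrium dialysis of pooled rat or cynomolgus plasma against Soerensen buffer pH 7.4, 12–14 kDa cut-off membrane. Compounds tested in cassettes of 2–5 at 1 μM initial total concentration, with diazepam as control. Dialysis 5 hr at 37 °C under 5% CO₂. Unbound percentage by LC/MS-MS.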
In general terms: In equilibrium dialysis free small molecules cross a membrane that holds back macromolecules.

A short description of series [5]: Free plasma concentration in cynomolgus monkey at 1 mg/kg. Type of series: ADME, organism-based, Macaca fascicularis. The note with it: in vivo. In a few lines: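 Cynomolgus monkeys, 2 per group, given single oral doses of 0.01, 0.1, 1 or 10 mg/kg as a suspension in hydroxyethylcellulose/polysorbate 80/parabens vehicle, 2 mL/kg. Synacthen 14.5 µg/kg given i.m. at 1 hr. Plasma compound levels by LC/MS-MS. Average free exposure calculated from AUC0-7hr and corrected for plasma protein binding.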

Series [6] is described as follows: Dose normalized AUC in Wister-Han rat at 1 mg/kg, iv or 3 mg/kg, po administered as single dose by LC/MS-MS analysis. Type of series: ADME, organism-based. To be noted: in vivo. In a few lines:
(§1)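 Male Wistar-Han rats, single dose. IV 1 mg/kg, compound at 0.5 mg/mL in NMP:saline 30/70 (v/v). Oral 3 mg/kg, 0.25 mg/mL in 2% Klucel with 0.1% Polysorbate 80. Three rats per time point. Heparinized blood taken at eight (iv) or seven (po) time points, plasma stored at -20 °C. Plasma levels by LC/MS-MS. Non-compartmental analysis.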

A short description of series [7]: Inhibition of cynomolgus monkey CYP11B2 expressed in human G401 cells using 1-deoxycorticosterone as substrate by HTRF assay. Type of series: cell-based, Macaca fascicularis. To be noted: g-401. Summed up: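 Cells with endogenous FDXR/FDX and no detectable CYP11B activity, stably transfected (CMV promoter, neomycin selection, G-418 400 µg/mL) with CYP11B1 or CYP11B2 of the named species. Assayed in DMEM/F12 with 2.5% charcoal-treated FCS. Substrate 1 µM 11-deoxycorticosterone (B2) or 11-deoxycortisol (B1), 16 hr. Aldosterone or cortisol in supernatant measured by HTRF. IC50 from 4-parameter MMF fit; selectivity factor is the B1/B2 IC50 ratio.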

Series [8] is described as follows: Solubility of the compound in phosphate buffer at pH 6.5 shaken for 2 hrs followed by overnight incubation. The series is classed as physicochemical. In a few lines:
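Lyophilisation solubility assay run in duplicate from 10 mM DMSO stock. DMSO evaporated and residue redissolved in 0.05 M phosphate, pH 6.5. Stirred 1 hr, shaken 2 hr, left overnight, then filtered. Filtrate and a 1/10 dilution analysed by HPLC-UV against a four-point calibration.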

Series [9] in a line: Plasma clearance in Wister-Han rat at 1 mg/kg, iv administered as single dose by LC/MS-MS analysis. The series is classed as ADME, organism-based. The note with it: Wistar-Han. Summed up:
as §1

The nature of series [10]: Dose normalized AUC in cynomolgus monkey. The series is classed as ADME, Macaca fascicularis. To be noted: in vivo.

Values after ≈ are worked out from the molar mass of the structure shown. Where only a bound is given, the exact number is not on record here.

With `CCS(=O)(=O)N1CC(Oc2cncc(N3C(=O)c4ccc(Cl)cc4C3(C)C)c2)C1`, the clearance in series [1] is 4.6 mL/min/kg; in series [9] it was 3.8 mL/min/kg. In addition, the half-inhibitory concentration (IC50) was less than 1 nM in series [2] and 2 nM in series [7]. Moreover, the CLint scaled in series [3] stood at 26.7 mL/min/kg. In addition, the Activity entry with Cynomolgus monkey is recorded as “Toxic”. Besides, in series [4], the fraction unbound at 1 µM was found to be 0.138. Further, in series [5], the “Cp(f)” value worked out at 10.3 ng/mL. Besides, the AUC/dose in series [6] was 2123 kg·ng·h/mL/mg; in series [10] it was 1085 kg·ng·h/mL/mg. In addition, the concentration in solution in series [8] (solubility at 2 h) was 78 µg/mL (≈ 179 µM).

For orientation: clearance means the rate of elimination divided by the concentration. A word on the IC50: it is the concentration at which inhibition is half-maximal. One may read the fraction unbound as the share of the substance not bound to proteins or other matrix. The term solubility denotes the dissolved amount per volume that the medium holds.

The values are drawn from ChEMBL document CHEMBL4616681, “Discovery of 3-Pyridyl Isoindolin-1-one Derivatives as Potent, Selective, and Orally Active Aldosterone Synthase (CYP11B2) Inhibitors” (J Med Chem, 2020).
